Columns and labels:
Rattus norvegicus [1] = assay: In vivo evaluation of iv dosage of the furan dications against Pneumocystis carinii in lung tissue of rats at 7.1 umol/kg/day; assay type: functional
Procedure, shortened: (§1)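 Immunosuppressed rat model of P. carinii pneumonia. Compounds are dosed intravenously. Read-out is cysts per g of lung tissue, compared against pooled saline-treated control rats (n = 125). Other details follow ref 2.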

Rattus norvegicus [2] = assay: In vivo evaluation of iv dosage of the Dicationic furans against Pneumocystis carinii in lung tissue of rats at 0.03 umol/kg/day; assay type: functional
Procedure, shortened: (§2)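 Immunosuppressed rat model of P. carinii pneumonia, with test compounds dosed intravenously per an earlier protocol. Read-out is cyst count per g of lung tissue, compared against pooled saline-treated controls.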

[3] = In vivo evaluation of iv dosage of the Dicationic furans against Pneumocystis carinii in rats measured 0.03 umol/kg/day; assay type: ADME, organism-based; details: rat
Procedure, shortened: (§3)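 Intravenous dosing of test dications in immunosuppressed rats infected with P. carinii, following a previously described protocol. Infection is scored by lung cyst burden relative to pooled saline-control animals.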

Rattus norvegicus [4] = assay: In vivo evaluation of iv dosage of the Dicationic furans against Pneumocystis carinii in lung tissue of rats at 2.7 umol/kg/day; assay type: functional; procedure, shortened: as §2
Rattus norvegicus [5] = assay: In vivo evaluation of iv dosage of the Dicationic furans against Pneumocystis carinii in lung tissue of rats at 0.3 umol/kg/day; assay type: functional; procedure, shortened: as §2
[6] = In vivo evaluation of iv dosage of the Dicationic furans against Pneumocystis carinii in rats measured 13.3 umol/kg/day; assay type: ADME, organism-based; details: rat; procedure, shortened: as §3
Rattus norvegicus [7] = assay: In vivo evaluation of iv dosage of the Dicationic furans against Pneumocystis carinii in lung tissue of rats at 13.3 umol/kg/day; assay type: functional; procedure, shortened: as §2
[8] = In vivo evaluation of iv dosage of the Dicationic furans against Pneumocystis carinii in rats measured 2.7 umol/kg/day; assay type: ADME, organism-based; details: rat; procedure, shortened: as §3
[9] = In vivo evaluation of iv dosage of the Dicationic furans against Pneumocystis carinii in rats measured 0.3 umol/kg/day; assay type: ADME, organism-based; details: rat; procedure, shortened: as §3
Rattus norvegicus [10] = assay: In vivo evaluation of iv dosage of the Dicationic furans against Pneumocystis carinii in lung tissue of rats at 0.2 umol/kg/day; assay type: functional; procedure, shortened: as §1
Rattus norvegicus [11] = assay: In vivo evaluation of iv dosage of the Dicationic furans against Pneumocystis carinii in lung tissue of rats at 1.9 umol/kg/day; assay type: functional; procedure, shortened: as §1
[12] = In vivo evaluation of iv dosage of the Dicationic furans against Pneumocystis carinii in rats measured 0.2 umol/kg/day; assay type: ADME, organism-based; details: rat; procedure, shortened: as §3
[13] = In vivo evaluation of iv dosage of the Dicationic furans against Pneumocystis carinii in rats measured 1.9 umol/kg/day; assay type: ADME, organism-based; details: rat; procedure, shortened: as §3
Rattus norvegicus [14] = assay: In vivo evaluation of iv dosage of the Dicationic furans against Pneumocystis carinii in lung tissue of rats at 9.4 umol/kg/day; assay type: functional; procedure, shortened: as §1
[15] = In vivo evaluation of iv dosage of the Dicationic furans against Pneumocystis carinii in rats measured 0.9 umol/kg/day; assay type: ADME, organism-based; details: rat; procedure, shortened: as §3
Rattus norvegicus [16] = assay: In vivo evaluation of iv dosage of the Dicationic furans against Pneumocystis carinii in lung tissue of rats at 0.9 umol/kg/day; assay type: functional; procedure, shortened: as §1
Rattus norvegicus [17] = assay: In vivo evaluation of iv dosage of the Dicationic furans against Pneumocystis carinii in lung tissue of rats at 2.2 umol/kg/day; assay type: functional; procedure, shortened: as §1
[18] = In vivo evaluation of iv dosage of the Dicationic furans against Pneumocystis carinii in rats measured 1.1 umol/kg/day; assay type: ADME, organism-based; details: rat; procedure, shortened: as §3
Rattus norvegicus [19] = assay: In vivo evaluation of iv dosage of the Dicationic furans against Pneumocystis carinii in lung tissue of rats at 10.8 umol/kg/day; assay type: functional; procedure, shortened: as §1
[20] = In vivo evaluation of iv dosage of the Dicationic furans against Pneumocystis carinii in rats measured 10.8 umol/kg/day; assay type: ADME, organism-based; details: rat; procedure, shortened: as §3
Rattus norvegicus [21] = assay: In vivo evaluation of iv dosage of the Dicationic furans against Pneumocystis carinii in lung tissue of rats at 1.1 umol/kg/day; assay type: functional; procedure, shortened: as §1
[22] = In vivo evaluation of iv dosage of the Dicationic furans against Pneumocystis carinii in rats measured 2.2 umol/kg/day; assay type: ADME, organism-based; details: rat; procedure, shortened: as §3
Rattus norvegicus [23] = assay: In vivo evaluation of iv dosage of the Dicationic furans against Pneumocystis carinii in lung tissue of rats at 3.8 umol/kg/day; assay type: functional; procedure, shortened: as §1
Rattus norvegicus [24] = assay: In vivo evaluation of iv dosage of the furan dications against Pneumocystis carinii in lung tissue of rats at 22 umol/kg/day; assay type: functional; procedure, shortened: as §1
Rattus norvegicus [25] = assay: In vivo evaluation of iv dosage of the Dicationic furans against Pneumocystis carinii in lung tissue of rats at 10 umol/kg/day; assay type: functional; procedure, shortened: as §1
Rattus norvegicus [26] = assay: In vivo evaluation of iv dosage of the Dicationic furans against Pneumocystis carinii in lung tissue of rats at 2.5 umol/kg/day; assay type: functional; procedure, shortened: as §1
[27] = In vivo evaluation of iv dosage of the Dicationic furans against Pneumocystis carinii in rats measured 5 umol/kg/day; assay type: ADME, organism-based; details: rat; procedure, shortened: as §3
Rattus norvegicus [28] = assay: In vivo evaluation of iv dosage of the Dicationic furans against Pneumocystis carinii in lung tissue of rats at 5 umol/kg/day; assay type: functional; procedure, shortened: as §1
[29] = In vivo evaluation of iv dosage of the Dicationic furans against Pneumocystis carinii in rats measured 2 umol/kg/day; assay type: ADME, organism-based; details: rat; procedure, shortened: as §3
[30] = In vivo evaluation of iv dosage of the Dicationic furans against Pneumocystis carinii in rats measured 10 umol/kg/day; assay type: ADME, organism-based; details: rat; procedure, shortened: as §3
Rattus norvegicus [31] = assay: In vivo evaluation of iv dosage of the Dicationic furans against Pneumocystis carinii in lung tissue of rats at 2 umol/kg/day; assay type: functional; procedure, shortened: as §1

Cl.N=C(N)c1ccc2[nH]c(-c3ccc(-c4ccc(-c5ccc(-c6nc7cc(C(=N)N)ccc7[nH]6)cc5)o4)cc3)nc2c1
Control (Rattus norvegicus [1]): 180%

N=C(N)c1ccc(-c2ccc(-c3ccc(C(=N)N)cc3)o2)cc1 [FURAMIDINE]
Control (Rattus norvegicus [2]): 26.23% | Toxicity [3]: 0 | Control (Rattus norvegicus [4]): 6.74% | Control (Rattus norvegicus [5]): 6.42% | Toxicity [6]: 0 | Control (Rattus norvegicus [7]): 0.73% | Toxicity [8]: 0 | Toxicity [9]: 0

N=C(NC1CCCC1)c1ccc(-c2ccc(-c3ccc(C(=N)NC4CCCC4)cc3)o2)cc1
Control (Rattus norvegicus [10]): 111.65% | Control (Rattus norvegicus [11]): 0.09% | Toxicity [12]: 0 | Toxicity [13]: 0 | Control (Rattus norvegicus [14]): 0.04% | Toxicity [15]: 0 | Control (Rattus norvegicus [16]): 0.13%

CC(C)NC(=N)c1ccc(-c2ccc(-c3ccc(C(=N)NC(C)C)cc3)o2)cc1
Control (Rattus norvegicus [10]): 201.74% | Toxicity [12]: 0 | Control (Rattus norvegicus [17]): 10.04% | Toxicity [18]: 0 | Control (Rattus norvegicus [19]): 0.24% | Toxicity [20]: 0 | Control (Rattus norvegicus [21]): 14% | Toxicity [22]: 0

Cl.N=C(NC1CCCC1)c1ccc2[nH]c(-c3ccc(-c4nc5cc(C(=N)NC6CCCC6)ccc5[nH]4)o3)nc2c1
Control (Rattus norvegicus [23]): 53.81%

N=C(N)c1ccc(OCCCCCOc2ccc(C(=N)N)cc2)cc1 [PENTAMIDINE]
Control (Rattus norvegicus [24]): 1.82%

Cl.N=C(N)c1ccc2[nH]c(-c3ccc(-c4nc5cc(C(=N)N)ccc5[nH]4)o3)nc2c1
Control (Rattus norvegicus [25]): 1.8%

N=C(NC1CCCC1)c1ccc(-c2ccc(-c3nc4cc(C(=N)NC5CCCC5)ccc4[nH]3)o2)cc1
Control (Rattus norvegicus [26]): 0.82%

CC(C)/N=C(\N)c1ccc(-c2ccc(-c3nc4cc(/C(N)=N\C(C)C)ccc4[nH]3)o2)cc1
Control (Rattus norvegicus [25]): 0.13%

N=C(N)c1ccc(-c2ccc(-c3nc4cc(C(=N)N)ccc4[nH]3)o2)cc1
Toxicity [27]: 0 | Control (Rattus norvegicus [28]): 50.98%

CC(C)/N=C(\N)c1ccc2[nH]c(-c3ccc(-c4nc5cc(/C(N)=N/C(C)C)ccc5[nH]4)o3)nc2c1.Cl
Control (Rattus norvegicus [25]): 0.11% | Toxicity [29]: 0 | Toxicity [30]: 0 | Control (Rattus norvegicus [31]): 31.77

— ChEMBL document CHEMBL1131123, “Extended aromatic furan amidino derivatives as anti-Pneumocystis carinii agents” (J Med Chem, 1998)
